Test results published in ChEMBL document CHEMBL1125644, “A new class of calcium antagonists. 2. Synthesis and biological activity of 11-[[4-[4-(4-fluorophenyl)-1-piperazinyl]butyryl]amino]-6,11- dihydrodibenzo[b,e]-thiepin maleate and related compounds” (J Med Chem, 1991).
Active and inactive are the calls of the source. The rule behind the calls is not given here.

Assays:
[1] = species: Rattus norvegicus; assay: Inhibition of calcium activation was assessed against calcium-induced constriction of potassium-depolarized rat aorta (Negative logarithm of the molar concentration); assay type: functional, organism-based; conditions: read-out: pA2 (converted)
[2] = tested on: Rattus norvegicus; assay: Preventive effect of compound was measured on methacholine-induced ST elevation in anesthetized rats at 1 mg/kg iv dose without test compound; assay type: functional
In short: (§1)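 Male Sprague-Dawley rats (~500 g), pentobarbital 60 mg/kg ip. Methacholine 8 μg/kg bolus via carotid cannula near aortic valve into coronary ostia, before, at 0.5 min and every 5 min after iv compound (femoral vein; vehicle 5% ethanol in saline). Lead II ECG ST amplitude; mean ± SE, n=5; paired Student's t-test.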

[3] = tested on: Rattus norvegicus; assay: Preventive effect of compound was measured on methacholine-induced ST elevation in anesthetized rats at 0.3 mg/kg iv dose with test compound (0-90 min); assay type: functional; in short: as §1
[4] = tested on: Rattus norvegicus; assay: Preventive effect of compound was measured on methacholine-induced ST elevation in anesthetized rats at 0.1 mg/kg iv dose without test compound; assay type: functional; in short: as §1
[5] = tested on: Rattus norvegicus; assay: Preventive effect of compound was measured on methacholine-induced ST elevation in anesthetized rats at 0.3 mg/kg iv dose without test compound; assay type: functional; in short: as §1
[6] = tested on: Rattus norvegicus; assay: Preventive effect of compound was measured on methacholine-induced ST elevation in anesthetized rats at 1 mg/kg iv dose with test compound (0-90 min); assay type: functional; in short: as §1
[7] = species: Rattus norvegicus; assay: Inhibitory effect of compound on calcium influx by high potassium in isolated rat aorta; assay type: functional
In short: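 Rat aortic strips; compound present 30 min before and during 45Ca incubation under high potassium. Strips then washed 60 min at 4 °C in La-substituted solution (73.8 mM LaCl3, 5.5 mM glucose, 24 mM Tris), dissolved in toluene at 40 °C, counted by liquid scintillation; expressed as apparent tissue 45Ca content (mmol/kg wet wt).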

[8] = tested on: Rattus norvegicus; assay: Preventive effect of compound was measured on vasopressin-induced ST depression rats at 10 mg/kg po dose after 2 hr of administration; +=Differ from control value; assay type: functional, organism-based; parameters: dose 10 mg/kg
In short: (§2)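 Male Donryu rats (150-220 g), pentobarbital 60 mg/kg ip. Compound in 0.5% tragacanth given orally; vasopressin 0.2 IU/kg iv via femoral vein cannula. Lead II ECG ST depression measured every 30 s for 5 min after vasopressin. 10-20 experiments; + means p < 0.05 vs control, - not significant.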

[9] = tested on: Rattus norvegicus; assay: Preventive effect of compound was measured on vasopressin-induced ST depression rats at 10 mg/kg po dose after 3h of administration; +=Differ from control value; assay type: functional, organism-based; parameters: dose 10 mg/kg; in short: as §2
[10] = tested on: Rattus norvegicus; assay: Preventive effect of compound was measured on vasopressin-induced ST depression rats at 30 mg/kg po dose after 1 hr of administration; +=Differ from control value; assay type: functional, organism-based; parameters: dose 30 mg/kg; in short: as §2
[11] = species: Rattus norvegicus; assay: inhibitory effect of compound on contraction induced by high potassium in isolated rat aorta; assay type: functional
In short: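 Isolated rat aortic strips contracted with high potassium; compound added 30 min before measurement.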

[12] = tested on: Rattus norvegicus; assay: Preventive effect of compound was measured on vasopressin-induced ST depression rats at 3 mg/kg po dose after 1 hr of administration; +=Differ from control value; assay type: functional, organism-based; parameters: dose 3 mg/kg; in short: as §2
[13] = tested on: Rattus norvegicus; assay: Preventive effect of compound was measured on vasopressin-induced ST depression rats at 10 mg/kg po dose after 1 hr of administration; +=Differ from control value; assay type: functional, organism-based; parameters: dose 10 mg/kg; in short: as §2
[14] = tested on: Rattus norvegicus; assay: Preventive effect of compound was measured on vasopressin-induced ST depression rats at 30 mg/kg po dose after 7 hr of administration; +=Differ from control value; assay type: functional, organism-based; parameters: dose 30 mg/kg; in short: as §2
[15] = species: Rattus norvegicus; assay: Inhibitory effect of compound on contraction induced by high potassium in isolated rat aorta; assay type: functional
In short: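 Std-Wistar rat thoracic aorta spiral strips (3–4 mm × ~30 mm) under 1.0 g tension in Krebs-bicarbonate, 95% O2/5% CO2, 37 °C, depolarized; isometric contraction to Ca2+ recorded.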

[16] = tested on: Rattus norvegicus; assay: Preventive effect of compound was measured on vasopressin-induced ST depression rats at 30 mg/kg po dose after 7 hr of administration; -=No significance; assay type: functional, organism-based; parameters: dose 30 mg/kg; in short: as §2
[17] = tested on: Rattus norvegicus; assay: Preventive effect of compound was measured on vasopressin-induced ST depression rats at 3 mg/kg po dose after 1 hr of administration; -=No significance; assay type: functional, organism-based; parameters: dose 3 mg/kg; in short: as §2
[18] = tested on: Rattus norvegicus; assay: Preventive effect of compound was measured on vasopressin-induced ST depression rats at 10 mg/kg po dose after 3h of administration; -=No significance; assay type: functional, organism-based; parameters: dose 10 mg/kg; in short: as §2
[19] = tested on: Rattus norvegicus; assay: Preventive effect of compound was measured on methacholine-induced ST elevation in anesthetized rats at 0.1 mg/kg iv dose with test compound (0-90 min); assay type: functional; in short: as §1
[20] = tested on: Rattus norvegicus; assay: Preventive effect of compound was measured on vasopressin-induced ST depression rats at 30 mg/kg po dose after 3h of administration; +=Differ from control value; assay type: functional, organism-based; parameters: dose 30 mg/kg; in short: as §2

Compound | Kb [1] [nM] | other results
Cc1ccc(N2CCN(CCCC(=O)NC3c4ccccc4CSc4ccccc43)CC2)cc1 (stereo not drawn) | 3.31 | 
O=C(CCCN1CCN(c2ccccc2)CC1)NC1c2ccccc2C=Cc2ccccc21 | 3.72 | 
O=C(CCCN1CCN(c2ccc([N+](=O)[O-])cc2)CC1)NC1c2ccccc2CSc2ccccc21 (stereo not drawn) | 7.94 | 
O=C(CCCN1CCN(c2ccccc2F)CC1)NC1c2ccccc2CSc2ccccc21 (stereo not drawn) | 3.24 | 
O=C(CCCN1CCN(CC(=O)c2ccccc2)CC1)NC1c2ccccc2CSc2ccccc21 (stereo not drawn) | 15.5 | 
O=C(CCN1CCN(c2ccc(F)cc2)CC1)NC1c2ccccc2C=Cc2ccccc21 | 2.75 | 
O=C(CCCN1CCN(c2ccc(F)cc2)CC1)NC1c2ccccc2Oc2ccccc21 | 69.2 | 
O=C(CCCN1CCN(c2ccc(Cl)cc2)CC1)NC1c2ccccc2CSc2ccccc21 (stereo not drawn) | 2.82 | 
O=C(CCCN1CCN(C(=O)Oc2ccccc2)CC1)NC1c2ccccc2CSc2ccccc21 (stereo not drawn) | 13.2 | 
O=C(CCCN1CCN(Cc2ccccc2)CC1)NC1c2ccccc2CSc2ccccc21 (stereo not drawn) | 2.88 | 
O=C(CCCN1CCN(c2ccc(F)cc2)CC1)NC1c2ccccc2CCc2ccccc21 | 9.33 | 
O=C(CCCN1CCN(CCc2ccccc2)CC1)NC1c2ccccc2C=Cc2ccccc21 | 8.91 | 
O=C(CCCN1CCN(c2ccccc2F)CC1)NC1c2ccccc2C=Cc2ccccc21 | 3.47 | 
O=C(CCCN1CCN(c2ccc(F)cc2)CC1)NC1c2ccccc2-c2ccccc21 | 69.2 | 
O=C(CCCN1CCN(c2ccc(F)cc2)CC1)NC1c2ccccc2COc2ccccc21 (stereo not drawn) | 33.1 | 
O=C(CCCN1CCN(C/C=C/c2ccccc2)CC1)NC1c2ccccc2CSc2ccccc21 (stereo not drawn) | 7.59 | 
O=C(CCCN1CCN(c2ccc(F)cc2)CC1)NC1c2ccccc2C=Cc2ccccc21.O=C(O)/C=C\C(=O)O | 1.05 | Activity [2]: 0.224 delta mV; Activity [3]: 0.042 delta mV; Activity [4]: 0.165 delta mV; Activity [5]: 0.188 delta mV; Activity [6]: 0.083 delta mV
O=C(CCCN1CCN(c2ccc(F)cc2)CC1)NC1c2ccccc2CSc2ccccc21.O=C(O)/C=C\C(=O)O (stereo not drawn) [MONATEPIL MALEATE] | 1.95 | IC50 [7]: 16 nM; Activity [8]: Differ from control value; Activity [9]: Differ from control value; Activity [10]: Differ from control value; Activity [2]: 0.241 delta mV; Activity [3]: 0.093 delta mV; Activity [4]: 0.198 delta mV; Activity [5]: 0.203 delta mV; Activity [6]: 0.088 delta mV; IC50 [11]: 21 nM; Activity [12]: Differ from control value; Activity [13]: Differ from control value; Activity [14]: Differ from control value

Compound | Kb [1] [nM] | other results
COC(=O)C1=C(C)NC(C)=C(C(=O)OC)C1c1ccccc1[N+](=O)[O-] [NIFEDIPINE] |  | IC50 [7]: 4 nM; IC50 [15]: 2 nM
COc1ccc(CCN(C)CCCC(C#N)(c2ccc(OC)c(OC)c2)C(C)C)cc1OC (stereo not drawn) | 6.92 | 
COc1ccc(N2CCN(CCCC(=O)NC3c4ccccc4C=Cc4ccccc43)CC2)cc1OC | 5.01 | 
O=C(CCN1CCN(c2ccc(F)cc2)CC1)NC1c2ccccc2CSc2ccccc21 (stereo not drawn) | 2.82 | 
O=C(CCCN1CCN(Cc2ccccc2)CC1)NC1c2ccccc2C=Cc2ccccc21 | 6.03 | 
O=C(CCCN1CCN(C(=O)c2ccccc2)CC1)NC1c2ccccc2CSc2ccccc21 (stereo not drawn) | 36.3 | 
COc1ccc([C@@H]2Sc3ccccc3N(CCN(C)C)C(=O)[C@@H]2OC(C)=O)cc1 [DILTIAZEM] |  | IC50 [7]: 352 nM; Activity [8]: Active; Activity [10]: Active; Activity [2]: 0.223 delta mV; Activity [3]: 0.059 delta mV; Activity [4]: 0.227 delta mV; Activity [16]: inactive; Activity [17]: inactive; Activity [18]: inactive; Activity [19]: 0.148 delta mV; Activity [6]: 0.091 delta mV; IC50 [11]: 203 nM; Activity [20]: Active; Activity [13]: Active
COc1cccc(N2CCN(CCCC(=O)NC3c4ccccc4C=Cc4ccccc43)CC2)c1 | 5.37 | 
O=C(CCCN1CCN(c2ccccc2)CC1)NC1c2ccccc2CSc2ccccc21 (stereo not drawn) | 1.74 | 
O=C(CCCN1CCN(C/C=C/c2ccccc2)CC1)NC1c2ccccc2C=Cc2ccccc21 | 30.9 | 
O=C(CCCN1CCN(c2ccc(F)cc2)CC1)NC1c2ccccc2Sc2ccccc21 | 10.5 | 
O=C(CCCN1CCN(S(=O)(=O)Oc2ccccc2)CC1)NC1c2ccccc2CSc2ccccc21 (stereo not drawn) | 10.5 | 
COc1ccc(N2CCN(CCCC(=O)NC3c4ccccc4CSc4ccccc43)CC2)cc1 (stereo not drawn) | 3.39 | 
O=C(CCCCN1CCN(c2ccc(F)cc2)CC1)NC1c2ccccc2CSc2ccccc21 (stereo not drawn) | 3.47 | 
O=C(CCCN1CCN(c2ccc(C(F)(F)F)cc2)CC1)NC1c2ccccc2C=Cc2ccccc21 | 2.09 | 
O=C(CCCN1CCN(C(=O)c2ccccc2)CC1)NC1c2ccccc2C=Cc2ccccc21 | 20.9 | 
O=C(CCCN1CCN(CCCc2ccccc2)CC1)NC1c2ccccc2CSc2ccccc21 (stereo not drawn) | 12.3 | 
O=C(CCCCN1CCN(c2ccc(F)cc2)CC1)NC1c2ccccc2C=Cc2ccccc21 | 4.47 | 
